pEC50: −log10 of the molar value. In brackets after ≈: the same amount, converted by molar mass.

For data set [1], the target named is T1, Peroxisome proliferator-activated receptor alpha (Homo sapiens, UniProt Q07869).
T1 sequence (Q07869 whole entry): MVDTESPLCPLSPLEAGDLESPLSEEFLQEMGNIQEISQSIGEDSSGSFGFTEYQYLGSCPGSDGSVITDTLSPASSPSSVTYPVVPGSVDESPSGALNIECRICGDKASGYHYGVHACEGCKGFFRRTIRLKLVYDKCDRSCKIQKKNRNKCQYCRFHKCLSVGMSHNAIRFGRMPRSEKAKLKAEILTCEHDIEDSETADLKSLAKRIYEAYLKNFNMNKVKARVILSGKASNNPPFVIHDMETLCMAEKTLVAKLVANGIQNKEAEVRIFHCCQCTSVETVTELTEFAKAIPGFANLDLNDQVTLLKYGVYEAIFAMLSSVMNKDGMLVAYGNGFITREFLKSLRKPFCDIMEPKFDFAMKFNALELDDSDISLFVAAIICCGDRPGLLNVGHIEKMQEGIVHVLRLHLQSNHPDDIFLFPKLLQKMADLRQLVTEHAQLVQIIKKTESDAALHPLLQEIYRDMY
In words: Agonist activity at Gal4-fused human PPARalpha. It is filed as functional.

Data set [2] deals with T2, Peroxisome proliferator-activated receptor gamma (Homo sapiens, UniProt P37231).
T2 sequence (P37231 whole entry): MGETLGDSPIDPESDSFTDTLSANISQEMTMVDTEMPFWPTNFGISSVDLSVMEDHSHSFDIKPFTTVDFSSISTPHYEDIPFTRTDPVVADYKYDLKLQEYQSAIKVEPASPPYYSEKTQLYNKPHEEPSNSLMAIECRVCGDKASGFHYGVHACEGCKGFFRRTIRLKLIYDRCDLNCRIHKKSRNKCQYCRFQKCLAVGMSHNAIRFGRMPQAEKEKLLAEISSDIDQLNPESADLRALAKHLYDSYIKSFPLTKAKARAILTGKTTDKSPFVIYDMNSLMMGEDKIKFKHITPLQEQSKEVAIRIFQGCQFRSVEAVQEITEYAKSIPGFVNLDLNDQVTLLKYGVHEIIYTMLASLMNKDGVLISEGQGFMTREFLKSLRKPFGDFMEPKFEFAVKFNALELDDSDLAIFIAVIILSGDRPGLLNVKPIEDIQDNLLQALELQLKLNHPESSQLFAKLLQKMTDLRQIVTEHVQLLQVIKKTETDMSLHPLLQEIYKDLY
In words: Agonist activity at Gal4-fused human PPARgamma.

The target of data set [3] is T3, Peroxisome proliferator-activated receptor delta (Homo sapiens, UniProt Q03181).
T3 sequence (Q03181 whole entry): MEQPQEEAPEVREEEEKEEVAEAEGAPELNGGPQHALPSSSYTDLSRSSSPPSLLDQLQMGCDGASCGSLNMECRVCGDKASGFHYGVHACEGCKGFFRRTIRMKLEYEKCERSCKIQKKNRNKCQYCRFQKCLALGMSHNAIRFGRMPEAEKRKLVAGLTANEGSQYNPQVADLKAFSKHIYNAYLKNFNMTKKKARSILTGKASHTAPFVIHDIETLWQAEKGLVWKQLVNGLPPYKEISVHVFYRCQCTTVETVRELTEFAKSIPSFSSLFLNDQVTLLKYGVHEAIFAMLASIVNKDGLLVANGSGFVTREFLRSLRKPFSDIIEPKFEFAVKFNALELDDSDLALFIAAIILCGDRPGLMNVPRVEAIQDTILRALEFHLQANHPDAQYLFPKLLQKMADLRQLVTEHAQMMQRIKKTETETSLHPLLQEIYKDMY
Briefly: Agonist activity at Gal4-fused human PPARdelta. It is filed as functional.

For data set [4], the target named is T4, Peroxisome proliferator-activated receptor alpha (Mus musculus, UniProt P23204).
T4 sequence (P23204 whole entry): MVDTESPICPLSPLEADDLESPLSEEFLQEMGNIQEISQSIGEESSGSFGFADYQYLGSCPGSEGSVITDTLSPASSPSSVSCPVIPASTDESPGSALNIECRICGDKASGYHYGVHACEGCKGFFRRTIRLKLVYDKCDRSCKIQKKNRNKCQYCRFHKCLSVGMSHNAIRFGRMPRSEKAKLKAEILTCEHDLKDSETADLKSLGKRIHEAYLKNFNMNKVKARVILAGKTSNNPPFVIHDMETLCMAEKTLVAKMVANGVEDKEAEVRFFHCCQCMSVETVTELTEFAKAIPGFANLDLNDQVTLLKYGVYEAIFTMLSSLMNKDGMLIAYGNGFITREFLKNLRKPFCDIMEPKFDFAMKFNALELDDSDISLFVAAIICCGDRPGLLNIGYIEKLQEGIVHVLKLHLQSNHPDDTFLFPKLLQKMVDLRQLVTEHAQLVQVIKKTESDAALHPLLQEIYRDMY
In words: Agonist activity at Gal4-fused mouse PPARalpha. It is filed as functional.

The target in data set [5] is T5, Peroxisome proliferator-activated receptor gamma (Mus musculus, UniProt P37238).
T5 sequence (P37238 whole entry): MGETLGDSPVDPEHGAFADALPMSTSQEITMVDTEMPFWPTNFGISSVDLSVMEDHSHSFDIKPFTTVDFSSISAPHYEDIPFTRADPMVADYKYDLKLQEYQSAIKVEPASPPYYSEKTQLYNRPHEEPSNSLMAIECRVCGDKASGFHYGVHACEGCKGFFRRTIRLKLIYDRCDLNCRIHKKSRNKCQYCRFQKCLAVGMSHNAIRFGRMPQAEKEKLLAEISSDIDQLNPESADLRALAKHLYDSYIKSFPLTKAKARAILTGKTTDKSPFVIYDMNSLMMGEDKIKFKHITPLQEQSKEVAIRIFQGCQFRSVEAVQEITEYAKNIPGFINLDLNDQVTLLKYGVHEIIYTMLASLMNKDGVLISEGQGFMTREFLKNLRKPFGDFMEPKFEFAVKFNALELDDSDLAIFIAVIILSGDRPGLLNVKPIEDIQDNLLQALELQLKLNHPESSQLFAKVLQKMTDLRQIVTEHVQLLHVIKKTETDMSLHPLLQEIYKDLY
In words: Agonist activity at Gal4-fused mouse PPARgamma. It is filed as functional.

In data set [6] the target is T6, Peroxisome proliferator-activated receptor delta (Mus musculus, UniProt P35396).
T6 sequence (P35396 whole entry): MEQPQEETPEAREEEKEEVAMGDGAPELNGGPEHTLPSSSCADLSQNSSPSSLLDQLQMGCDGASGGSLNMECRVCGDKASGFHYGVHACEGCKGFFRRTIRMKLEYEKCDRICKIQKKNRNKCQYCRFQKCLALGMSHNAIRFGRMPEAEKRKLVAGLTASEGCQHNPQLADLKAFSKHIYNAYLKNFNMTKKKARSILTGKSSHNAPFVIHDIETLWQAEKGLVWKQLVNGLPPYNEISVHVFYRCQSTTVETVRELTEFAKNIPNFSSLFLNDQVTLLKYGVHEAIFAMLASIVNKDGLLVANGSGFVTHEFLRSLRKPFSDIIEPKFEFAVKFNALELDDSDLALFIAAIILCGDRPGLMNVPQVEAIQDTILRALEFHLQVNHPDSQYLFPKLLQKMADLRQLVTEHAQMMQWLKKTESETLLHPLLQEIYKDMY
In words: Agonist activity at Gal4-fused mouse PPARdelta. It is filed as functional.

The next data set addresses Albumin (Homo sapiens, UniProt P02768). In words: Binding affinity to human serum albumin. It is filed as ADME. Conditions: isolated protein.
Data set [7] in a line: Aqueous solubility of the compound. It is filed as physicochemical.
Data set [8] is described as follows: AUC in NMRI mouse at 10 mg/kg, po. Details: dose 10 mg/kg, route oral. The settings on record: plasma. It is filed as ADME, organism-based. In short, it runs like this:
(§1)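 Male NMRI mice (n = 3) dosed orally at 10 mg/kg as a suspension in 20% PEG 400 (5 ml/kg). Plasma sampled at 7 time points up to 6 h. Concentrations dose-normalised to 1 mg/kg. Bioavailability taken against an iv arm (3 mg/kg, 20% PEG400, n = 3).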

A short description of data set [9]: Tmax in NMRI mouse at 10 mg/kg, po. It is filed as ADME, organism-based. Details: dose 10 mg/kg, route oral. The settings on record: in vivo. In short, it runs like this: as §1
The nature of data set [10]: Oral bioavailability in NMRI mouse at 10 mg/kg. It is filed as ADME, organism-based. Conditions: in vivo. In short, it runs like this:
as §1

The nature of data set [11]: Clearance in NMRI mouse at 3 mg/kg, iv. It is filed as ADME, organism-based. Further details: dose 3 mg/kg, route intravenous. Conditions: in vivo. In short, it runs like this:
(§2)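 Male NMRI mice (n = 3) given 3 mg/kg iv in 20% PEG400. Plasma concentration–time profile followed over about 6 h. Concentrations dose-normalised to 1 mg/kg.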

A short description of data set [12]: Half life in NMRI mouse at 3 mg/kg, iv. It is filed as ADME, organism-based. Details: dose 3 mg/kg, route intravenous. Conditions: in vivo. In short, it runs like this: as §2
Data set [13] deals with Mus musculus. In words: Reduction in triglyceride level in human ApoA1 transgenic mouse at 0.6 mg/kg, po for 7 days relative to control. It is filed as functional. Further details: scale not given: the % may be the effect or the level left. In short, it runs like this: (§3)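 Male transgenic hAPO-A1 C57BL/6 mice, n = 10 per dose. Dosed orally once daily for 7 d at 0.6, 2 or 6 mg/kg in Solutol HS15 + ethanol + 0.9% brine (1+1+8), 10 ml/kg. Serum triglycerides and total cholesterol measured photometrically against vehicle control. Total cholesterol serves as a surrogate for HDL.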

Data set [14] relates to Mus musculus. Briefly: Reduction in triglyceride level in human ApoA1 transgenic mouse at 2 mg/kg, po for 7 days relative to control. It is filed as functional. Details: scale not given: the % may be the effect or the level left. In short, it runs like this: as §3
The subject of data set [15] is Mus musculus. Briefly: Increase in total cholesterol level in human ApoA1 transgenic mouse at 0.6 mg/kg, po for 7 days (RVb = 29 %). It is filed as functional. In short, it runs like this:
as §3

Data set [16] relates to Mus musculus. In words: Increase in total cholesterol level in human ApoA1 transgenic mouse at 2 mg/kg, po for 7 days (RVb = 29 %). It is filed as functional. In short, it runs like this: as §3
In data set [17] the test system is Mus musculus. Briefly: Increase in total cholesterol level in human ApoA1 transgenic mouse at 6 mg/kg, po for 7 days (RVb = 29 %). It is filed as functional. In short, it runs like this:
as §3

Chain of Albumin (P02768 whole entry): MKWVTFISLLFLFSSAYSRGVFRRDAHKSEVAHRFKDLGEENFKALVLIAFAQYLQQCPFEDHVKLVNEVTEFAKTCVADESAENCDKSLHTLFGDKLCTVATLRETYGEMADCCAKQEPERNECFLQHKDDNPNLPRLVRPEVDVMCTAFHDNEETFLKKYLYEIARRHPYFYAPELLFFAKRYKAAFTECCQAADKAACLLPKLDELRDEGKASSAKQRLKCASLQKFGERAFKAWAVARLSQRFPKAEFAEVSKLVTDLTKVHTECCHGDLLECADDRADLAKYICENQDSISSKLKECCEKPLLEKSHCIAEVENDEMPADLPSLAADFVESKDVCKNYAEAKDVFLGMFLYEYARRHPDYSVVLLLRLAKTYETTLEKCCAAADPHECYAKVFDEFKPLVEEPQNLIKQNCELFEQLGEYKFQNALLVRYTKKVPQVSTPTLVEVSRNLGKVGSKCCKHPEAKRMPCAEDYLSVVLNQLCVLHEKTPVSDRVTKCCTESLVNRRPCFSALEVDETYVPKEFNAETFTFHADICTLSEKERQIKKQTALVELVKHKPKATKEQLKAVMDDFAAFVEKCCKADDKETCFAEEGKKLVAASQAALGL

As to `CCCCCCCN(CC(=O)Nc1ccc(C)cc1C)Cc1ccc(OC(C)(C)C(=O)O)cc1`, in data set [1], the pEC50 is less than 4.60.
Still for that read-out and setting: next, `COc1ccc(CN(CC(=O)Nc2ccc(C)cc2C)Cc2ccc(OC(C)(C)C(=O)O)cc2)cc1`: 6.05.
Still for that read-out and setting: next, `CC(C)(Oc1ccc(CN(CC(=O)NCc2ccccc2Cl)Cc2ccco2)cc1)C(=O)O`: 5.15.
In turn, `Cc1ccccc1NC(=O)CN(Cc1ccc(OC(C)(C)C(=O)O)cc1)Cc1ccco1` had a pEC50 in data set [1] of 5.70.
Compound `Cc1ccc(C)c(NC(=O)CN(Cc2ccc(OC(C)(C)C(=O)O)cc2)Cc2ccco2)c1` showed a pEC50 in data set [1] of 6.22.
Consider `COc1ccc(OC)c(NC(=O)CN(Cc2ccc(OC(C)(C)C(=O)O)cc2)Cc2ccco2)c1`, for which, in [1], the negative-log EC50 (pEC50) is 6.52.
Still for that read-out and setting: the figure for `COc1cccc(NC(=O)CN(Cc2ccc(OC(C)(C)C(=O)O)cc2)Cc2ccco2)c1` is 5.52; for `CC(C)(Oc1ccc(CN(CC(=O)Nc2ccc(F)cc2F)Cc2ccco2)cc1)C(=O)O` it is 5.82; for `CC(C)(Oc1ccc(CN(CC(=O)Nc2ccccn2)Cc2ccco2)cc1)C(=O)O` it is less than 4.60.
Same read-out and setting: the figure for `CC(C)(Oc1ccc(CN(CC(=O)NCc2ccccc2)Cc2ccco2)cc1)C(=O)O` is 4.89; for `Cc1ccc(NC(=O)CN(Cc2ccc(OC(C)(C)C(=O)O)cc2)Cc2cccs2)c(C)c1` it is 6.15.
In the case of `Cc1ccc(NC(=O)CN(Cc2ccc(OC(C)(C)C(=O)O)cc2)Cc2ccco2)c(C)c1`, the negative-log EC50 (pEC50) in [1] was 7.70; in data set [2], 6.10; in data set [3], 5.22; in data set [4], 7.70; in data set [5], 6.52; in data set [6] it was 5.70. Further, the Activity on Albumin is 10 µM; in the data set on Mus musculus [13], -3%; with Mus musculus [14] it was -20%; in the data set on Mus musculus [15], 58%; with Mus musculus [16] it was 74%; in the data set with Mus musculus [17] it was 91%. The same compound displayed a solubility in data set [7] of 500 µg/mL (≈ 1110 µM). In [8], this compound displayed an AUC of 370 ng·h/mL. In addition, the Tmax in data set [9] turned out to be 0.5 h. Further, the bioavailability in data set [10] stood at 20%. Moreover, in [11], the clearance was 89.2 mL/min/kg. Further, in [12], the half-life was 2 h.
As for `Cc1ccc(NC(=O)CN(Cc2ccccc2)Cc2ccc(OC(C)(C)C(=O)O)cc2)c(C)c1`, the negative-log EC50 (pEC50) in [1] was 6.00.
`CCCN(CC(=O)Nc1ccc(C)cc1C)Cc1ccc(OC(C)(C)C(=O)O)cc1`: the pEC50 in data set [1] is 6.00.
`CCCCN(CC(=O)Nc1ccc(C)cc1C)Cc1ccc(OC(C)(C)C(=O)O)cc1` had a negative-log EC50 (pEC50) in data set [1] of 5.00.
For the compound `CCCCCCCN(CCc1ccc(SC(C)(C)C(=O)O)cc1)C(=O)Nc1ccc(F)cc1F` [GSK-9578], the pEC50 in [3] is 5.70; in [4], 8.00; in data set [5], 5.60; in [6], 5.70. The Activity on Albumin is 1.3 µM. In addition, in [7], the solubility amounted to 100 µg/mL (≈ 203 µM).

The values above are taken from ChEMBL document CHEMBL1155498, “Glycine amides as PPARalpha agonists” (Bioorg Med Chem Lett, 2010).
